Measured values pooled from the literature.
Compare with care: the assays were run in different laboratories.
Observed: cell growth or viability

CC1=C(O)C(=O)C=C2C1=CC=C1[C@@]2(C)CC[C@@]2(C)[C@@H]3C[C@](C)(C(=O)OCCCn4cc(C=O)c5ccccc54)CC[C@]3(C)CC[C@]12C — IC50 (MGC-803; MTT; 48 h): 0.34 µM
Cc1cccc(-n2ncc(Cl)c(Cl)c2=O)c1 — IC50 (NCI-H2030; resazurin; 96 h): 0.27 µM
Cc1cc(N(CCO)CCO)ccc1C=O — IC50 (A498): > 10 µg/mL
N.N.[Cl][Pt][Cl] — IC50 (MGC-803; MTT; 24 h): 29.5 µM
N.N.[Cl][Pt][Cl] — IC50 (SW480; MTT; 48 h): 13.4 µM
Cc1cc(N(CCOS(C)(=O)=O)CCOS(C)(=O)=O)ccc1C=O — IC50 (A498): 0.0463 µg/mL
CC1=C(O)C(=O)C=C2C1=CC=C1[C@@]2(C)CC[C@@]2(C)[C@@H]3C[C@](C)(C(=O)O)CC[C@]3(C)CC[C@]12C — IC50 (MGC-803; MTT; 48 h): 0.35 µM
COc1ccc2c(c1)[nH]c1c(C)nccc12 — IC50 (PC-12; MTT; 48 h): 18 µM
C[C@H]1CN(c2ccncc2NC(=O)c2ccc(F)c(-c3c(F)cccc3F)n2)C[C@@H](N)[C@@H]1O — GI50 (MM1.S; thymidine uptake; 72 h): 0.022 µM
